Data taken from ChEMBL document CHEMBL1145596 (Bioorg Med Chem Lett, 2008).
Values after ≈ are worked out from the molar mass of the structure shown.

Assays:
[1] = target: T1, ATP-dependent translocase ABCB1 (Homo sapiens, UniProt P08183); assay: Reversal of P-glycoprotein-mediated multidrug resistance in human MDR1 gene transfected mouse L5178Y cells assessed as fluorescence activity ratio at 40 ug/ml by flow cytometry; format: cell-based
[2] = target: T1, ATP-dependent translocase ABCB1; assay: Reversal of P-glycoprotein-mediated multidrug resistance in human MDR1 gene transfected mouse L5178Y cells assessed as fluorescence activity ratio at 4 ug/ml by flow cytometry; format: cell-based
[3] = Lipophilicity, log P of the compound; format: physicochemical; conditions: octanol/water
Method in brief: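 LogP computed for the unprotonated molecule with a commercial software package. Not measured experimentally.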

[4] = target: T1, ATP-dependent translocase ABCB1; assay: Reversal of P-glycoprotein-mediated multidrug resistance in human MDR1 gene transfected mouse L5178Y cells assessed as fluorescence activity ratio at 0.4 ug/ml by flow cytometry; format: cell-based
Method in brief: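 L5178 MDR1-transfected cells and parental cells grown in McCoy's 5A with 10% heat-inactivated horse serum, L-glutamine and antibiotics. Compound in DMSO added to cell aliquots for 10 min at room temperature. Rhodamine 123 then added (final 5.2 μM) for 20 min at 37 °C. Cells washed twice, resuspended in PBS pH 7.4, read by flow cytometry. FAR = (treated/untreated MDR) ÷ (treated/untreated parental).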

[5] = target: T1, ATP-dependent translocase ABCB1; assay: Reversal of P-glycoprotein-mediated multidrug resistance in human MDR1 gene transfected human Colo 320 cells assessed as fluorescence activity ratio at 4 ug/ml by flow cytometry; format: cell-based
Method in brief: (§1)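 Colo320/MDR1 cells run as for the L5178 rhodamine 123 assay: compound preincubation 10 min at room temperature, then rhodamine 123 (final 5.2 μM) for 20 min at 37 °C. Monolayers detached with 0.25% trypsin for 2–3 min before flow cytometry. FAR taken as the treated/untreated fluorescence ratio in MDR cells over that in parental cells.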

[6] = target: T1, ATP-dependent translocase ABCB1; assay: Reversal of P-glycoprotein-mediated multidrug resistance in human MDR1 gene transfected human Colo 320 cells assessed as fluorescence activity ratio at 0.4 ug/ml by flow cytometry; format: cell-based; method in brief: as §1
[7] = Dissociation constant, pKa of the compound; format: physicochemical
L5178Y [8] = assay: Cytocidal activity against human MDR1 gene transfected mouse L5178Y cells after 48 hrs by MTT method; format: functional; conditions: read-out: ID50 (the source's name)
Method in brief: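 Cells incubated with a range of compound concentrations for 48 h at 37 °C. Viability read by MTT. ID50 derived from the curves. Values are means of duplicate experiments.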

L5178Y [9] = assay: Toxicity in human MDR1 gene transfected mouse L5178Y cells at 40 ug/ml; format: cell-based

T1 sequence (P08183 whole entry): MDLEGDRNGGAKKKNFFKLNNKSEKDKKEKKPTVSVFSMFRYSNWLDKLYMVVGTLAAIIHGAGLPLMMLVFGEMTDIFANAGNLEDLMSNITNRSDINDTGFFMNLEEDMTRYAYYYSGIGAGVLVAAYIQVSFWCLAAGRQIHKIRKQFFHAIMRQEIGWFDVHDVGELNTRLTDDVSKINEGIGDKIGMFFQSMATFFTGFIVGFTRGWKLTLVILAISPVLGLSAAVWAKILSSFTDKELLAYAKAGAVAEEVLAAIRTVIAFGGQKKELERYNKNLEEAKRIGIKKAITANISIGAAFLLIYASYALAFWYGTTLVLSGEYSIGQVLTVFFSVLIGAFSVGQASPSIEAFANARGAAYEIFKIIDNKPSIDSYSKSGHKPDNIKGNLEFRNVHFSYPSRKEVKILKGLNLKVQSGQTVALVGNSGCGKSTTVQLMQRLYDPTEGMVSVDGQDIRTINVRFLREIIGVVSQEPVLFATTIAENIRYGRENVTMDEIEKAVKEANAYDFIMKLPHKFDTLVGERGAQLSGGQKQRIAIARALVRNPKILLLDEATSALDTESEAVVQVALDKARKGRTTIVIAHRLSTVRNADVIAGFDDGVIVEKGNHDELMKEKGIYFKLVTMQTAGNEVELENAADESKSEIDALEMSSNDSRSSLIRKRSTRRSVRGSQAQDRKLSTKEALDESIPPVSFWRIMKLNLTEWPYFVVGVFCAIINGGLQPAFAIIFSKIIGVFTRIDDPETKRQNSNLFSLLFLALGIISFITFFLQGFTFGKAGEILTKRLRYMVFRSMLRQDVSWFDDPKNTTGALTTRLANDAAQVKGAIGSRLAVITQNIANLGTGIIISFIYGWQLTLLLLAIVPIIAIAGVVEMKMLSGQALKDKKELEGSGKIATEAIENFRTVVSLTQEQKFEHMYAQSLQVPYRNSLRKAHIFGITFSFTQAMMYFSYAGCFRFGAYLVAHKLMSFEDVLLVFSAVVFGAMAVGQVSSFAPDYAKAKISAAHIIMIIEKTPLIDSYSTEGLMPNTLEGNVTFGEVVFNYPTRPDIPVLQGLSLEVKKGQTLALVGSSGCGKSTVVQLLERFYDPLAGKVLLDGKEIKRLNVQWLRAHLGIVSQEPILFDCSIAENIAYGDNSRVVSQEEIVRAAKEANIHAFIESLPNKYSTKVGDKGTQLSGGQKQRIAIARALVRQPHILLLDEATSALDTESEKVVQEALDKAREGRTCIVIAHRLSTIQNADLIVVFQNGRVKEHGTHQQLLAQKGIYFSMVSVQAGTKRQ

Ratio [1]	Ratio [2]	LogP [3]	LogP ([3]; read-out: LogP)	pKa [7]	SMILES	IC50 (L5178Y [8]) [µg/mL]	further results
2	1.58	3.38			O=C1/C(=C/c2ccccc2)CNC/C1=C\c1ccccc1		
1.22	1.03		1.3		CC[N+](C)(CC)CCOc1ccc(C(=O)N2C/C(=C\c3ccc([N+](=O)[O-])cc3)C(=O)/C(=C/c3ccc([N+](=O)[O-])cc3)C2)cc1.[I-]		
1.05	1.37		1.37		CC[N+](C)(CC)CCOc1ccc(C(=O)N2C/C(=C\c3ccccc3)C(=O)/C(=C/c3ccccc3)C2)cc1.[I-]		
1.85	1.21		2.73		CC[N+](C)(CC)CCOc1ccc(C(=O)N2C/C(=C\c3ccc(Cl)cc3)C(=O)/C(=C/c3ccc(Cl)cc3)C2)cc1.[I-]		
4.03	3.26	4.25			Cc1ccc(/C=C2\CNC/C(=C\c3ccc(C)cc3)C2=O)cc1		Ratio [4]: 1; Ratio [5]: 2.42; Ratio [6]: 1.24
114	1.93		2.27		CC[N+](C)(CC)CCOc1ccc(C(=O)N2C/C(=C\c3ccc(C)cc3)C(=O)/C(=C/c3ccc(C)cc3)C2)cc1.[I-]		
0.91	1.25	4.71			O=C1/C(=C/c2ccc(Cl)cc2)CNC/C1=C\c1ccc(Cl)cc1		
			5.34	8.5	Cc1ccc(/C=C2\CN(C(=O)c3ccc(OCCN4CCOCC4)cc3)C/C(=C\c3ccc(C)cc3)C2=O)cc1.Cl		
133	157	6.86		11.1	Cl.O=C1/C(=C/c2ccc(Cl)cc2)CN(C(=O)c2ccc(OCCN3CCCCC3)cc2)C/C1=C\c1ccc(Cl)cc1	4.17	
		5.95		10.7	CN(C)CCOc1ccc(C(=O)N2C/C(=C\c3ccc(Cl)cc3)C(=O)/C(=C/c3ccc(Cl)cc3)C2)cc1.Cl		
		5.35		10.8	CCN(CC)CCOc1ccc(C(=O)N2C/C(=C\c3ccccc3)C(=O)/C(=C/c3ccccc3)C2)cc1.Cl	3.27	
			4.36	8.5	Cl.O=C1/C(=C/c2ccc([N+](=O)[O-])cc2)CN(C(=O)c2ccc(OCCN3CCOCC3)cc2)C/C1=C\c1ccc([N+](=O)[O-])cc1		
			4.64	8.5	Cl.O=C1/C(=C/c2ccccc2)CN(C(=O)c2ccc(OCCN3CCOCC3)cc2)C/C1=C\c1ccccc1		
66.6	106	6.25		10.8	CCN(CC)CCOc1ccc(C(=O)N2C/C(=C\c3ccc(C)cc3)C(=O)/C(=C/c3ccc(C)cc3)C2)cc1.Cl	1.56	
146	179	6.4		11.1	Cc1ccc(/C=C2\CN(C(=O)c3ccc(OCCN4CCCCC4)cc3)C/C(=C\c3ccc(C)cc3)C2=O)cc1.Cl	2.83	Ratio [4]: 7.35; Ratio [5]: 10.8; Ratio [6]: 2.49
6.88	76		5.8	8.5	Cl.O=C1/C(=C/c2ccc(Cl)cc2)CN(C(=O)c2ccc(OCCN3CCOCC3)cc2)C/C1=C\c1ccc(Cl)cc1		
			4.52	10.7	CN(C)CCOc1ccc(C(=O)N2C/C(=C\c3ccc([N+](=O)[O-])cc3)C(=O)/C(=C/c3ccc([N+](=O)[O-])cc3)C2)cc1.Cl		
51.5	145	5.42		11.1	Cl.O=C1/C(=C/c2ccc([N+](=O)[O-])cc2)CN(C(=O)c2ccc(OCCN3CCCCC3)cc2)C/C1=C\c1ccc([N+](=O)[O-])cc1	2.15	
		5.51		11.1	Cl.O=C1/C(=C/c2ccccc2)CN(C(=O)c2ccc(OCCN3CCCCC3)cc2)C/C1=C\c1ccccc1	3.28	
51.6	45.5	4.6		10.7	CN(C)CCOc1ccc(C(=O)N2C/C(=C\c3ccccc3)C(=O)/C(=C/c3ccccc3)C2)cc1.Cl		
99.7	118	6.71		10.8	CCN(CC)CCOc1ccc(C(=O)N2C/C(=C\c3ccc(Cl)cc3)C(=O)/C(=C/c3ccc(Cl)cc3)C2)cc1.Cl	1.53	
		5.5		10.7	Cc1ccc(/C=C2\CN(C(=O)c3ccc(OCCN(C)C)cc3)C/C(=C\c3ccc(C)cc3)C2=O)cc1.Cl		Activity (L5178Y [9]): Toxic
					COc1ccc(CCN(C)CCC[C@](C#N)(c2ccc(OC)c(OC)c2)C(C)C)cc1OC	42 (≈ 92.4 µM)	

SMILES	Ratio [1]	Ratio [2]	LogP [3]	LogP ([3]; read-out: LogP)	pKa [7]	IC50 (L5178Y [8]) [µg/mL]	further results
O=C1/C(=C/c2ccc([N+](=O)[O-])cc2)CNC/C1=C\c1ccc([N+](=O)[O-])cc1			3.27				
CCN(CC)CCOc1ccc(C(=O)N2C/C(=C\c3ccc([N+](=O)[O-])cc3)C(=O)/C(=C/c3ccc([N+](=O)[O-])cc3)C2)cc1.Cl	14.1	77.5	5.27		10.8		
